What was measured:
[1] = system: A-375; experiment: Cytotoxicity against human A375 cells assessed as reduction in cell viability after 48 hrs by MTT assay; format: functional, cell-based; settings: for IC50: A-375, 48 h
How it was run: (§1)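 Cells seeded at 1 × 10^4 per well, 24 h at 37 °C, 5% CO2, in RPMI-1640 with 10% FBS, penicillin and streptomycin. Compounds were prepared from DMSO stocks (50 mg/mL) and added at 2.5–50.0 μg/mL for 48 h; DMSO controls. MTT read-out; IC50 taken from a sigmoidal dose–response fit of % viability versus log concentration by nonlinear regression.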

[2] = system: A549; experiment: Cytotoxicity against human A549 cells assessed as reduction in cell viability after 48 hrs by MTT assay; format: functional, cell-based; settings: for IC50: A549, 48 h; how it was run: as §1
[3] = system: MRC5; experiment: Cytotoxicity against human MRC5 cells assessed as reduction in cell viability after 48 hrs by MTT assay; format: cell-based; settings: MRC5, 48 h; how it was run: as §1
[4] = Selectivity index, ratio of IC50 for human MRC5 cells to IC50 for human A549 cells; format: toxicity; settings: MRC5 cells versus A549 cells, read-out: Ratio IC50
How it was run: (§2)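 Selectivity index is the IC50 in noncancerous MRC5 cells divided by the IC50 in the cancer line.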

[5] = Selectivity index, ratio of IC50 for human MRC5 cells to IC50 for human A375 cells; format: toxicity; settings: MRC5 cells versus A375 cells, read-out: Ratio IC50; how it was run: as §2
[6] = system: A549; experiment: Induction of apoptosis in human A549 cells assessed as late apoptotic cells at cytotoxic IC50 after 24 hrs by Annexin V-FITC/propidium iodide staining based flow cytometry (reference value: 1.02%); format: functional
[7] = system: A549; experiment: Induction of apoptosis in human A549 cells assessed as necrotic cells at cytotoxic IC50 after 24 hrs by Annexin V-FITC/propidium iodide staining based flow cytometry (reference value: 0.71%); format: functional
[8] = system: A549; experiment: Induction of apoptosis in human A549 cells assessed as live cells at cytotoxic IC50 after 24 hrs by Annexin V-FITC/propidium iodide staining based flow cytometry (reference value: 96.02%); format: functional
[9] = system: A549; experiment: Induction of apoptosis in human A549 cells assessed as early apoptotic cells at cytotoxic IC50 after 24 hrs by Annexin V-FITC/propidium iodide staining based flow cytometry (reference value: 2.25%); format: functional

Structure (SMILES)	Activity [1]	IC50 [1] [µM]	Activity [2]	IC50 [2] [µM]	IC50 [3] [µM]	selectivity ratio [4]	selectivity ratio [5]	Activity [6] [%]	Activity [7] [%]	Activity [8] [%]	Activity [9] [%]
C=C(C)[C@@H]1CC[C@]2(C(=O)O)CC[C@]3(CO)[C@H](CC[C@@H]4[C@@]5(C)C[C@@H](OC(=O)/C=C/c6ccc(O)c(O)c6)[C@H](OC(=O)/C=C/c6ccc(O)cc6)C(C)(C)[C@@H]5CC[C@]43C)[C@@H]12	Dose-dependent effect	6.3	Dose-dependent effect	6.3	7.8	1.25	1.25				
C=C(C)[C@@H]1CC[C@]2(C(=O)O)CC[C@]3(CO)[C@H](CC[C@@H]4[C@@]5(C)C[C@@H](OC(=O)/C=C/c6ccc(O)c(O)c6)[C@H](OC(=O)/C=C\c6ccc(O)cc6)C(C)(C)[C@@H]5CC[C@]43C)[C@@H]12	Dose-dependent effect	3.8	Dose-dependent effect	5	10	2	2.66	0.28	0.93	86.87	11.92
C=C(C)[C@@H]1CC[C@]2(C(=O)O)CC[C@]3(C)[C@H](CC[C@@H]4[C@@]5(C)CC[C@H](O)C(C)(C)[C@@H]5CC[C@]43C)[C@@H]12 [BETULINIC ACID]		43.7		43.7	32.8	0.75	0.75	2.24	1.3	90.8	5.66
C=C(C)[C@@H]1CC[C@]2(C(=O)O)CC[C@]3(C)[C@H](CC[C@@H]4[C@@]5(C)C[C@@H](OC(=O)/C=C/c6ccc(O)c(O)c6)[C@H](O)C(C)(C)[C@@H]5CC[C@]43C)[C@@H]12	Dose-dependent effect	6.3	Dose-dependent effect	15.8	7.9	0.5	1.25				
C=C(C)[C@@H]1CC[C@]2(C(=O)O)CC[C@]3(COC(=O)/C=C/c4ccc(O)c(O)c4)[C@H](CC[C@@H]4[C@@]5(C)CCC(=O)C(C)(C)[C@@H]5CC[C@]43C)[C@@H]12	Dose-dependent effect	7.7	Dose-dependent effect	15.5	9.7	0.63	1.25				
CC1(C)CC[C@]2(C(=O)O)CC[C@]3(C)C(=CC[C@@H]4[C@@]5(C)C[C@@H](OC(=O)/C=C/c6ccc(O)c(O)c6)[C@H](O)C(C)(C)[C@@H]5CC[C@]43C)[C@@H]2C1	Dose-dependent effect	11.8	Dose-dependent effect	4.7	7.9	1.66	0.67				
C=C(C)[C@@H]1CC[C@]2(C(=O)O)CC[C@]3(CO)[C@H](CC[C@@H]4[C@@]5(C)C[C@@H](OC(=O)/C=C/c6ccc(O)c(O)c6)[C@H](O)C(C)(C)[C@@H]5CC[C@]43C)[C@@H]12	Dose-dependent effect	11.5	Dose-dependent effect	15.4	18.5	1.2	1.6				

Source: ChEMBL document CHEMBL4118023, “Bioactive Pentacyclic Triterpene Ester Derivatives from Alnus viridis ssp. viridis Bark” (J Nat Prod, 2017)
